Laboratory results as given in publication PMC2709241 (Archives of biochemistry and biophysics, 2008).
Where a chain is given by its changes, count along the chain named. Like-named read-outs stand apart in the source and are kept apart here.

Tests used:
wild-type human MDD = molecular target: T1, wild-type human MDD (Homo sapiens, UniProt P53602); test: TNP-ATP fluorescence titration, Scatchard analysis, wild-type human MDD; type: binding
T1 sequence (P53602 1-400): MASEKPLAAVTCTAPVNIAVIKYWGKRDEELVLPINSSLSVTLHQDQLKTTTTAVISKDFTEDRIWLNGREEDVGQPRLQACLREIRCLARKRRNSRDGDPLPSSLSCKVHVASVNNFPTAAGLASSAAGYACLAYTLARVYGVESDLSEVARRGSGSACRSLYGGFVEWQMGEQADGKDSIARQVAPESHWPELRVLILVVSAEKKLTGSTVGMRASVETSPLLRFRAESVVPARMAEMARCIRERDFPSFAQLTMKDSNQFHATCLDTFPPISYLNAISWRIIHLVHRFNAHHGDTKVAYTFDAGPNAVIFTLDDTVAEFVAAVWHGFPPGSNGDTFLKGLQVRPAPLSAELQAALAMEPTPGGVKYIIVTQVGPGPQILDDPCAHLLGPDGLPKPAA
In short: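 Purified His6-tagged enzyme, wild type or mutant, was held at a fixed concentration while TNP-ATP was titrated in at 25°C. Buffer: 50 mM Tris-Cl pH 7.0, 0.5 mM MgCl2, 1 mM DTT. TNP-ATP was quantified at A409 (ε 26 400 M-1 cm-1). Excitation was 409 nm; peak emission (530–538 nm) was corrected for free probe in buffer alone. Scatchard analysis: Kd from slope; n per 44 kDa subunit from x-intercept.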

[1] = molecular target: T2, wild-type C-his tagged human MDD (Homo sapiens, UniProt P53602); test: Steady-state kinetics of wild-type; type: biochemical
T2 sequence (P53602 1-400): T1 sequence (P53602 1-400)
In short: (§1)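 His6-tagged human enzyme from E. coli BL21(DE3) was Ni-Sepharose purified and quantified by Bradford. Spectrophotometric assay at 30°C: ADP formation coupled through pyruvate kinase/lactate dehydrogenase (4 U) to NADH oxidation, with A340 decrease followed. Started with mevalonate diphosphate; substrate varied; Michaelis-Menten fit.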

N17A mutant human MDD = molecular target: T3, N17A mutant human MDD (Homo sapiens, UniProt P53602, N17A); test: Steady-state kinetics of N17A human MDD; type: biochemical; settings: for Km: N17A
T3 sequence (P53602 1-400 N17A): T1 sequence (P53602 1-400) with N17A
In short: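 N17A mutant, made by QuikChange PCR, was expressed and Ni-Sepharose purified as for the wild type. Started with mevalonate diphosphate; substrate varied; Michaelis-Menten fit. Km(ATP) was measured with RS-MVPP raised to 8.8 mM.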

S162A mutant human MDD = molecular target: T4, S162A mutant human MDD (Homo sapiens, UniProt P53602, S162A); test: Steady-state kinetics of S162A human MDD; type: biochemical
T4 sequence (P53602 1-400 S162A): T1 sequence (P53602 1-400) with S162A
In short: as §1

N-his tagged human MDD = molecular target: T5, N-his tagged human MDD (Homo sapiens, UniProt P53602); test: Steady-state kinetics of N-his tagged human MDD; type: biochemical; settings: N-his tagged enzyme
T5 sequence (P53602 1-400): T1 sequence (P53602 1-400)
In short: as §1

Question: Which Kd (wild-type human MDD) does the source give for Nc1ncnc2c1ncn2[C@@H]1O[C@H](COP(=O)(O)OP(=O)(O)OP(=O)(O)O)[C@H]2OC3(O[C@H]21)C([N+](=O)[O-])=CC(=[N+]([O-])[O-])C=C3[N+](=O)[O-] (stereo partly shown) [TNP-ATP, 2’(3’)-O-(2,4,6-Trinitrophenyl)adenosine-5’-triphosphate] here?
Answer: The Kd was 550 nM.

Question: And the “n (binding stoichiometry)” value (wild-type human MDD; WT, binding sites per 44 kDa subunit)?
Answer: The value was 0.77.

Question: For Nc1ncnc2c1ncn2[C@@H]1O[C@H](COP(=O)(O)OP(=O)(O)OP(=O)(O)O)[C@@H](O)[C@H]1O [ATP], which Km ([1]; read-out: Km(ATP), WT C-his, 30°C, pH 7.0) is on record?
Answer: The Km was 690 ± 70 µM.

Question: And the Km (N17A mutant human MDD; read-out: Km(ATP), elevated RS-MVPP (8.8 mM))?
Answer: The Km was 7700 ± 1200 µM.

Question: What about the Km (S162A mutant human MDD; read-out: Km(ATP)) of the same compound?
Answer: Its Km is 4900 ± 1300 µM.

Question: What about the Km (N-his tagged human MDD; read-out: Km(ATP)) of the same compound?
Answer: Its Km is 1700 µM.

Question: C[C@@](O)(CCOP(=O)(O)OP(=O)(O)O)CC(=O)O [MVAPP, mevalonate 5-diphosphate] was tested. Which Km ([1]; read-out: Km(R,S-MVAPP), WT, Table 4) did it give?
Answer: The Km was 28.9 ± 3.3 µM.

Question: What about the Km ([1]; read-out: Km(RS-MVPP), WT C-his, 30°C, pH 7.0) of the same compound?
Answer: Its Km is 28.9 ± 3.3 µM.

Question: What about the “Fold Inflation of Km for mevalonate diphosphate, N17A vs WT” value (N17A mutant human MDD; N17A vs WT, listed as R,S-MVAPP) of the same compound?
Answer: Its value is 14.7 fold.

Question: And the Km (N17A mutant human MDD; read-out: Km(R,S-MVAPP), Table 4)?
Answer: Its Km is 425 ± 74 µM.

Question: What about the Km (N17A mutant human MDD; read-out: Km(RS-MVPP), elevated ATP (20 mM) and MgCl2 (22mM)) of the same compound?
Answer: Its Km is 425 ± 74 µM.

Question: And the Km (S162A mutant human MDD; read-out: Km(RS-MVPP))?
Answer: Its Km is 126 ± 6.4 µM.

Question: What about the Km (N-his tagged human MDD; read-out: Km(RS-MVPP)) of the same compound?
Answer: Its Km is 42.1 µM.
